These results are taken from ChEMBL document CHEMBL5329154, “Novel 1,2,4-oxadiazole compounds as PPAR-α ligand agonists: a new strategy for the design of antitumour compounds” (RSC Med Chem, 2023).

What is called CC50 is the concentration giving 50% cytotoxicity. As usually defined, the EC50 is the concentration at which the effect is half-maximal.

Data set [1] is described as follows: Cytotoxicity against human WPMY-1 cells assessed as reduction in cell viability incubated for 72 hrs under normoxic condition by SRB assay. The format is toxicity, cell-based. The procedure, abridged:
(§1)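 Cells in DMEM with 2 mM L-glutamine, 10% FBS, penicillin and streptomycin at 37 °C, 5% CO2. Tumour cells (A498, DU-145) kept at hypoxia (1% O2); non-tumour cells (RPTEC, WPMY-1) at normoxia (20–21% O2). Seeded 2 × 10^4 cells/well, grown 12 h, then dosed 72 h at 0.20–100 μM (ten twofold steps, 0.5% DMSO). Fixed in cold 10% TCA, stained with 0.4% SRB, dye solubilised in 10 mM Tris, OD read at 540 nm. CC50 from non-linear regression.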
A general note: The SRB assay estimates cell density from bound dye.

The nature of data set [2]: Cytotoxicity against human RPTEC assessed as reduction in cell viability incubated for 72 hrs under normoxic condition by SRB assay. Format: toxicity, cell-based. Particulars: RPTEC cells. The gist of the method:
as §1

Another data set concerns A498. Kind of data set: Cytotoxicity against human A498 cells assessed as reduction in cell viability incubated for 72 hrs under hypoxic condition by SRB assay. Format: functional. The gist of the method:
as §1

The next data set relates to DU-145. Kind of data set: Cytotoxicity against human DU-145 cells assessed as reduction in cell viability incubated for 72 hrs under hypoxic condition by SRB assay. The format is functional. The gist of the method:
as §1

Data set [3] deals with T1, Peroxisome proliferator-activated receptor alpha (Homo sapiens, UniProt Q07869).
T1 sequence (Q07869 whole entry): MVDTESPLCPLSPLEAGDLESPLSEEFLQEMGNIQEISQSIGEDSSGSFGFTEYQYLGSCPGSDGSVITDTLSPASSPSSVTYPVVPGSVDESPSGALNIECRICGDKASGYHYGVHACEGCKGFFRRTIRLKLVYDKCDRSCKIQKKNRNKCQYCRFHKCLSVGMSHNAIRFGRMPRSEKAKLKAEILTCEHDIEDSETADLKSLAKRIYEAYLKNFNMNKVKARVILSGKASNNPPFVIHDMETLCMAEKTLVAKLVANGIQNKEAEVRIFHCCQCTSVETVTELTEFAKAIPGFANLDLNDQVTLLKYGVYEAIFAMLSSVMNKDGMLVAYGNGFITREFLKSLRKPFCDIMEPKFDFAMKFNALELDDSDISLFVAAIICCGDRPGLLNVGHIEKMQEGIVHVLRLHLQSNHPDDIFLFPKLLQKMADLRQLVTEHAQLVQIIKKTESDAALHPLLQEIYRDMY
Kind of data set: Agonist activity at GAL4-tagged PPARalpha in human WPMY-1 cells assessed as transcriptional activation incubated for 72 hrs under normoxic condition by luciferase assay. The format is cell-based.

The target in data set [4] is T1, Peroxisome proliferator-activated receptor alpha. The data set can be described thus: Agonist activity at GAL4-tagged PPARalpha in human RPTEC assessed as transcriptional activation incubated for 72 hrs under normoxic condition by luciferase assay. The format is cell-based.
Data set [5] shares this target. Kind of data set: Agonist activity at GAL4-tagged PPARalpha in human A498 cells assessed as transcriptional activation incubated for 72 hrs under hypoxic condition by luciferase assay. Format: cell-based.
Data set [6] has the same target. Kind of data set: Agonist activity at GAL4-tagged PPARalpha in human DU-145 cells assessed as transcriptional activation incubated for 72 hrs under hypoxic condition by luciferase assay. Format: cell-based.

As for `c1cncc(-c2noc(-c3ccsc3)n2)c1`, the results for the CC50 at 72 h in data set [1] and in data set [2] were 71.1 µM and 63.3 µM, respectively. Also, the CC50 with A498 was determined as 1.32 µM; with DU-145 it was 1.57 µM.

For `c1cncc(-c2noc(-c3cc[nH]c3)n2)c1`, the values for the CC50 at 72 h in data set [1] and in data set [2] were 96.9 µM and 92 µM, respectively. The CC50 was determined as 2.52 µM with A498 and 3.97 µM in the data set on DU-145.

As for `c1cncc(-c2noc(C3CCCC3)n2)c1`, the values for the half-maximal cytotoxic concentration (CC50) at 72 h in data set [1] and in data set [2] were 96.4 µM and 84.4 µM, respectively. Further, the results for the CC50 with A498 and in the data set on DU-145 were 1.79 µM and 2.81 µM, respectively.

As for `CCCCCc1nc(-c2cccnc2)no1`, the CC50 at 72 h in data set [1] was found to be 92.7 µM; in data set [2] it was 81.7 µM. Also, the CC50 with A498 was determined as 1.66 µM; with DU-145, 1.93 µM.

For the compound `c1cncc(-c2noc(-c3ncsn3)n2)c1`, the CC50 at 72 h was 53.7 µM in data set [1] and 45.5 µM in data set [2]. The CC50 amounted to 2.2 µM in the data set with A498 and 2.79 µM in the data set with DU-145.

`C1=CC(c2nc(-c3cccnc3)no2)CC1` (stereo unspecified): the EC50 in data set [3] was 0.73 µM; in data set [4], 0.21 µM; in data set [5] it was 0.47 µM; in data set [6], 1.5 µM. The values for the CC50 at 72 h in data set [1] and in data set [2] were 88 µM and 74.8 µM, respectively. Besides, the results for the CC50 in the data set on A498 and in the data set on DU-145 were 1.53 µM and 1.81 µM, respectively.

As to `C1=CC(c2nc(-c3cccnc3)no2)=CC1`, the CC50 at 72 h came out at 78.6 µM in data set [1] and 66.7 µM in data set [2]. The CC50 in the data set on A498 was determined as 1.37 µM; with DU-145, 1.63 µM.

`Cn1ccc(-c2nc(-c3cccnc3)no2)c1`: the CC50 at 72 h was 91.8 µM in data set [1] and 87.2 µM in data set [2]. The CC50 with A498 is 2.01 µM; with DU-145 it was 3.46 µM.

With `c1cncc(-c2noc(-c3nnon3)n2)c1`, the CC50 at 72 h in data set [1] was determined as 70.1 µM; in data set [2], 61.2 µM. For the same compound, the figures for the CC50 in the data set with A498 and in the data set on DU-145 were 2.64 µM and 2.63 µM, respectively.

Regarding `c1cncc(-c2noc(-c3nc[nH]n3)n2)c1`, the CC50 at 72 h in data set [1] stood at 98.1 µM; in data set [2], 93.6 µM. Besides, the CC50 came to 3.91 µM in the data set on A498 and 5.73 µM with DU-145.

As for `Cc1cccc(Nc2cc(Cl)nc(CSC(=O)O)n2)c1C`, the CC50 at 72 h in data set [1] was 62.9 µM; in data set [2], 54.1 µM. Further, the CC50 with A498 was 2.94 µM; in the data set on DU-145, 3.21 µM.

Turning to `Cn1cnc(-c2nc(-c3cccnc3)no2)n1`, the CC50 at 72 h in data set [1] was determined as 94.9 µM; in data set [2], 90.9 µM. The CC50 worked out at 4.83 µM with A498 and 6.82 µM in the data set on DU-145.

Regarding `Cn1nnc(-c2nc(-c3cccnc3)no2)n1`, the CC50 at 72 h in data set [1] turned out to be 93.4 µM; in data set [2] it was 89 µM. Besides, the CC50 came to 3.42 µM with A498 and 5.14 µM with DU-145.

As for `C1=C(c2nc(-c3cccnc3)no2)CCC1`, the CC50 at 72 h in data set [1] was determined as 81.3 µM; in data set [2], 68.4 µM. The CC50 in the data set with A498 was 1.39 µM; in the data set on DU-145 it was 1.68 µM.

On to `c1cncc(-c2noc(-c3nnsn3)n2)c1`, for which the results for the CC50 at 72 h in data set [1] and in data set [2] were 46.7 µM and 38.7 µM, respectively. In addition, the CC50 in the data set with A498 amounted to 1.21 µM; in the data set with DU-145 it was 1.45 µM.

For the compound `c1cncc(-c2noc(-c3ncon3)n2)c1`, the CC50 at 72 h was 77.7 µM in data set [1] and 67.5 µM in data set [2]. The results for the CC50 in the data set with A498 and in the data set with DU-145 were 3.76 µM and 3.43 µM, respectively.

On to `c1cncc(-c2noc(-c3nn[nH]n3)n2)c1`, for which the CC50 at 72 h stood at 99.2 µM in data set [1] and 95.2 µM in data set [2]. Also, the CC50 came to 5.28 µM in the data set with A498 and 7.49 µM with DU-145.

`c1cncc(-c2noc(-c3ccoc3)n2)c1`: the CC50 at 72 h in data set [1] is 62.5 µM; in data set [2], 54.8 µM. The CC50 is 1.52 µM in the data set on A498 and 1.83 µM with DU-145.
